An excerpt weighted towards active compounds, which were near 29% of everything screened.
CYP2C19 inhib: blockers of cytochrome P450 2C19 activity – biochemical, luminescence, ADME assay, primary screen | CYP2C19 Supersomes, luciferin-H EGE luminescence, 30 min | inhibition, % at 5 µM | 96,000 compounds, 21% hits;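 active = CYP2C19 inhibition above a set limit at 5 µM in the primary screen, cut at about 50% in these data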
Target sequence (P33261 whole entry, looked up): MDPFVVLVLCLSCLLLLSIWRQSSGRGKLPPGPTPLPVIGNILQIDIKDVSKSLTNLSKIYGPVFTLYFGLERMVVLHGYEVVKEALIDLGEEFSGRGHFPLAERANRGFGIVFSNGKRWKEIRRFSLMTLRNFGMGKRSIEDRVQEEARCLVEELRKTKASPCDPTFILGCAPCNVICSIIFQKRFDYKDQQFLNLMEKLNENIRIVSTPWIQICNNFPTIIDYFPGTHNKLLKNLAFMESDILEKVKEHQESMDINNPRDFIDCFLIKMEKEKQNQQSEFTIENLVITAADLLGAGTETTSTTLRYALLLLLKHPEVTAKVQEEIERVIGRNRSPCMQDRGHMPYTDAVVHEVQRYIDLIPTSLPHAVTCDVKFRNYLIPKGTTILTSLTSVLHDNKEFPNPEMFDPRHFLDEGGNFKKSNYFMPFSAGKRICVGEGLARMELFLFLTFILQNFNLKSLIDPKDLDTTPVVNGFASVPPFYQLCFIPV
CYP2C19 act: human CYP2C19 activators, primary screen, biochemical, luminescence | 96,000 tested, under 10 active | recombinant CYP2C19, luciferin-H EGE luminescence; active compounds read high; 0 = fully inhibited enzyme, 1 = untreated enzyme | activation factor at 5 µM | Cytochrome P450 2C19 (Homo sapiens), P33261;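 active = activation factor of at least 2 at 5 µM in the primary screen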
CYP2C9 act: human CYP2C9 activators, primary screen, biochemical, luminescence; recombinant CYP2C9, luciferin-H conversion; active compounds read high; factor 1 = untreated enzyme, 0 = blocked; activation factor at 5 µM; 96,000 compounds, 1.4% hits; AID 1024, 2008;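 active = activation factor of 2 or more for CYP2C9 at a 5 µM dose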
tolC growth inh: growth inhibitors of E. coli tolC mutant, primary screen, strain BW25113 ΔtolC::kan, 384-well. OD615. growth inhibition, % at 10 µM (by protocol). 65,000 compounds, 2.2% hits;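 active = growth inhibition at or above a cutoff equal to the mean over every tested compound plus 3 SD, cut at about 60% in these data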;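 note: growth measured after 20 h incubation at 37 °C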
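signal = optical density read at 615 nm | test system = E. coli ΔtolC::kan strain BW25113 | timing = 20 h compound exposure of bacteria at 37 °C | buffer or medium = LB medium plus 50 µg/mL kanamycin | compound dosing = 10 µM final, single dose | evaluation = % inhibition of E. coli growth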
E coli WT exp: growth inhibitors of wild-type E. coli, primary screen, strain BW25113, expanded library, OD600; OD600 absorbance; growth inhibition, % at 100 µM; 98,000 compounds, 0.15% hits; AID 710, 2007;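 active = growth inhibition above about 50% at one test dose, limit read from the data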;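 note: growth measured after 20 h incubation at 37 °C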
CYP2C9 inhib: blockers of cytochrome P450 2C9 activity – biochemical, luminescence, ADME assay, primary screen; CYP2C9 Supersomes, luciferin-H conversion; inhibition, % at 5 µM; 96,000 compounds, 20% hits; AID 777, 2007;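 active = blocking of liver enzyme CYP2C9 beyond about 50% at 5 µM, limit read from the data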
Each line names hits and unclear results; the compound was inactive in the other large screens.

Nc1n[nH]c2c1C1(CCCCC1)Cc1ccccc1-2	CYP2C19 inhib 58
CCOC(=O)c1sc(NC(=O)/C=C/c2cnn(C)c2C)c(C(=O)OCC)c1C	none (no result: tolC growth inh)
Clc1c(-c2nnc3n2CCCCC3)sc2ccccc12	none
Cc1ccc(NC(=O)CCn2cccc2)cc1Cl	CYP2C19 inhib 86
O=C(CN(C1CCCCC1)S(=O)(=O)c1ccccc1)NCc1cccnc1	none (no result: CYP2C19 inhib, CYP2C19 act, CYP2C9 act, CYP2C9 inhib)
CN1CC(=O)NC1=NC(=O)c1ccc(Cl)c(S(=O)(=O)N2CCCCCC2)c1	none
O=S(=O)(c1ccccc1)c1nc(-c2ccccc2)oc1N1CCCCC1	none (no result: tolC growth inh)
COc1ccc(NC(=O)CSc2nnc(-c3ccccc3)n2Cc2ccco2)c(OC)c1	CYP2C19 inhib 91, CYP2C9 inhib 86
COc1ccc(S(=O)(=O)N(C)CC(=O)N2CCCCCC2)cc1OC	none
Cc1cc2nc(SCC(=O)N(C)C)c3c(c2cc1C)CCCC3	none (no result: tolC growth inh)
O=C(CN1CCCCC1)Nc1cccc2c1OCO2	none (no result: tolC growth inh)
Cc1cc(Nc2cccc(F)c2)nc(-c2ccccc2O)n1	none
COC(=O)c1cn(NC(=O)c2ccncc2)c(=O)c2ccccc12	CYP2C9 inhib 62
O=C(N1CCN(Cc2ccc3c(c2)OCO3)CC1)C12CC3CC(CC(C3)C1)C2	CYP2C19 inhib 66, CYP2C9 inhib 50 (no result: E coli WT exp)
Cn1nc(-c2ccc(C(=O)Nc3cccc(Cl)c3)cc2)c2ccccc2c1=O	CYP2C19 inhib 50.6 (no result: tolC growth inh)
Cc1ccc(S(=O)(=O)N2CCCC2C(=O)n2nc(C)cc2C)cc1 (stereo not given)	none
CCOC(=O)c1c(NC(=O)CC2Nc3cc(C)c(C)cc3NC2=O)sc(C)c1C (stereo not given)	CYP2C9 inhib 69 (no result: tolC growth inh)
CCOC(=O)N1CCN(C(=O)CN(c2ccc(OCc3ccccc3)cc2)S(C)(=O)=O)CC1	none
CCSc1nc2ccccc2n1C(=O)/C=C\c1ccc(OC)c(OC)c1	none (no result: tolC growth inh)
CCC(Sc1nc(-c2ccccc2)c(C#N)c(=O)[nH]1)C(=O)Nc1nnc(C)s1 (stereo not given)	CYP2C9 inhib 67 (no result: tolC growth inh)
CC(C)(CSc1nncn1N)NS(=O)(=O)c1ccc(Cl)cc1	CYP2C19 inhib 95, CYP2C9 inhib 51
COC(=O)C1=C(C)NC2=C(C1c1ccc(O)cc1)S(=O)(=O)c1ccccc12 (stereo not given)	CYP2C19 inhib 62.1, CYP2C9 inhib 87.0 (no result: tolC growth inh)
COc1cc2c(cc1OC)CN(c1ccc(-c3ccccc3OC)nn1)CC2	CYP2C19 inhib 62, CYP2C9 act 2.4
CCOC(=O)c1ccc(NCc2nc3ccccc3n2C)cc1	none (no result: tolC growth inh)
c1ccc(CSc2nnc(-c3ccccn3)n2-c2ccccc2)cc1	CYP2C9 inhib 99 (no result: tolC growth inh)
CCOC(=O)c1nn(-c2ccccc2)c(-c2ccccc2)c1C(=O)c1ccccc1	CYP2C9 inhib 59 (no result: tolC growth inh)
COc1ccc(CCNc2nc(-c3cccnc3)cs2)cc1OC	CYP2C19 inhib 83.5 (no result: tolC growth inh)
C=CCn1c(SCC(=O)O)nnc1-c1cccs1	none (no result: tolC growth inh)
CC1CCN(C(=O)CSc2nnc(-c3ccco3)o2)CC1	none
O=C(Nc1ccc2c(c1)CCC2)c1cnccn1	CYP2C19 inhib 68
COC(=O)CCC(=O)Nc1ccc(C)cc1OC(=O)CCC(=O)OC	none
COc1ccccc1N1CCN(S(C)(=O)=O)CC1	none (no result: tolC growth inh)
Cc1cc(C)nc(NC2=NCC(=O)N2c2ccc3c(c2)OCCO3)n1	none
Cn1c(-c2c(N)n(C3CCCC3)c3nc4ccccc4nc23)nc2ccccc21	none
Cc1ccc(-c2cc(C(=O)N/N=C/c3c(C)nn(C)c3C)c3ccccc3n2)c(C)c1	CYP2C19 inhib 94, CYP2C9 inhib 96 (no result: tolC growth inh)
Oc1cccc(C=NCc2ccccc2)c1	none (no result: tolC growth inh)
Cc1[nH]c(=O)[nH]c(=O)c1S(=O)(=O)N1CCN(c2ccccc2F)CC1	none (no result: tolC growth inh)
Cc1cccc(-n2ncc3c(NCCN4CCOCC4)ncnc32)c1	none (no result: CYP2C19 inhib, CYP2C19 act, CYP2C9 act, CYP2C9 inhib)
Cc1ccc(-c2nnc(-c3cccc(NC(=O)c4cccs4)c3)o2)cc1	CYP2C19 inhib 55, CYP2C9 inhib 78 (no result: tolC growth inh)
COc1ccc(C2=NN(CN3C(=O)C(=O)c4ccccc43)C(c3ccc(Br)cc3)C2)cc1 (stereo not given)	none (no result: tolC growth inh)
CCOc1ccc2[nH]c(=O)c(CN(CCO)C(=O)CC)cc2c1	none
Nc1c(Cl)cc2c(c1Oc1ccccc1)C(=O)c1ccccc1C2=O	none (no result: tolC growth inh)
Cc1ccc(NC(=O)CSc2nc3c(c(=O)[nH]2)CCC3)cc1C	CYP2C9 inhib 51.3
COC(=O)C(Cc1ccc(OC(=O)c2ccc(C)cc2)cc1)N1Cc2ccccc2C1=O (stereo not given)	CYP2C9 inhib 50 (no result: tolC growth inh)
O=C(Nc1sccc1C(=O)N1CCOCC1)c1cccnc1	none
COc1ccc(CC(C)N2CCN(c3cccc(C(F)(F)F)c3)CC2)cc1OC (stereo not given)	none (no result: tolC growth inh)
COc1ccc(CN2C(=O)CCC2(C)C(=O)NCc2cccnc2)c(OC)c1 (stereo not given)	none
COc1ccc(C(=O)Nc2cc(OC)cc(OC)c2)cc1	CYP2C19 inhib 86
Fc1ccc(-c2nc3nc4ccccc4nc3n2Cc2ccco2)cc1	none
Cc1nc2ccccc2n1CC(=O)OCC(=O)NCCc1ccccc1	none (no result: tolC growth inh)
CCCC(=O)Nc1nc(C)c(-c2csc(Nc3cc(OC)ccc3OC)n2)s1	CYP2C9 inhib 77.8 (no result: tolC growth inh)
Cc1cc(C)n(Cc2ccc(Cl)c(Cl)c2)c(=O)c1S(=O)(=O)c1ccccc1	none (no result: tolC growth inh)
Clc1c(-c2nnc3n2CCC3)sc2ccccc12	CYP2C9 act 3
Cc1ccc(C(=O)CSc2nnc(-c3ccco3)n2Cc2ccccc2)cc1	CYP2C19 inhib 58, CYP2C9 inhib 62
Cc1csc(NC(=O)C2CCCN(S(=O)(=O)c3cnc[nH]3)C2)n1 (stereo not given)	none
Cc1noc(C)c1CSc1nc2sc3c(c2c(=O)n1C)CCCC3	none (no result: tolC growth inh)
COc1ccc(C2CC(=O)N3CN(c4ccc(C)c(Cl)c4)CSC3=C2C#N)cc1 (stereo not given)	CYP2C19 inhib 77, CYP2C9 inhib 98
Cc1ccnc(NC2OC(=O)c3ccccc32)c1 (stereo not given)	none (no result: tolC growth inh)
COC(=O)c1ccccc1OCC(=O)NC1CCCCC1	CYP2C19 inhib 64.2
CCn1c(Cn2nnc(-c3ccccc3)n2)nnc1SCC(=O)Nc1cccc(C(C)=O)c1	CYP2C19 inhib 70
CC(C)COC(=O)C(C#N)c1nc2ccccc2nc1N1CCN(Cc2ccccc2)CC1 (stereo not given)	none
COc1ccc(OC)c(S(=O)(=O)N2CCN(c3c(C)cccc3C)CC2)c1	CYP2C19 inhib 50, tolC growth inh 65, CYP2C9 inhib 98
Cc1ccccc1OCCCCCNCCO	none
COc1ccc(CCNC(=O)CSc2nncn2N)cc1OC	none
COCCNC(=O)CN(c1ccccc1OC)S(C)(=O)=O	none
COc1ccc2c(c1)C1(Nc3ccccc3-c3nc4ccccc4n31)C(=O)N2 (stereo not given)	none
CC(C)NC(=O)c1onc(CSc2ccc(Cl)cc2)c1C(=O)O	CYP2C9 inhib 70 (no result: tolC growth inh)
CCOC(=O)N1CCN(C(=O)C2COc3ccccc3O2)CC1 (stereo not given)	none
